Tb MetRS inh: Trypanosoma brucei MetRS inhibition; inhibition, % at 11.9 µM; purified T. brucei MetRS, ATP depletion, Kinase-Glo luminescence; 360,000 compounds, 0.4% hits;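 active = inhibition above a per-plate cutoff of the control wells' mean inhibition plus 3 SD, cut at about 5.5% in these data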;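 also: 0% = DMSO wells median and 100% = median of wells with control inhibitor compound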
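Assay system: T. brucei methionyl-tRNA synthetase, purified | Medium: HEPES buffer with MgCl2, KCl, DTT, spermine, BSA, pyrophosphatase | Compound: 11.9 µM single point | Incubation: 15 min enzyme-compound preincubation, 2 h reaction, 10 min detection, 25 °C | Measured by: Kinase-Glo luciferase luminescence reporting remaining unconsumed ATP | Measure: % inhibition normalized to control-well medians | Replication: Singlicate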
NR3A LBD binder: modulates the human NR3A ligand-binding domain; NR3A LBD differential scanning fluorimetry, Tm shift; 0% = protein alone, 100% = glycine-bound protein; Tm shift relative to glycine control, % at 25 µM; 340,000 compounds, 2.5% hits;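 active = melting temperature shift of at least 10% of the positive control shift, at one fixed dose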
MPTP block: permeability transition pore inhibition; isolated mouse mitochondria, Ca2+ swelling absorbance, 30 min; inhibition, % at 10 µM; 360,000 compounds, 1.4% hits;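 active = inhibition of 50% or more, scaled per plate between neutral and stimulator controls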;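 also: 0% = DMSO wells given calcium and 100% = 1 mM EGTA wells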
WT yeast gro inh: growth inhibition of WT yeast, mitochondrial fusion screen; mitochondrial fusion phenotypic screen, WT strain; inhibition, % at 10 µM; 190,000 compounds, 2.1% hits; AID 1362; in the data active = inhibition above about 58%; tested in S. cerevisiae
CHOP inhibitor: inhibitors of CHOP induction in ER stress response; CHO-K1 CHOP-promoter luciferase, tunicamycin-induced, 15-18 h; inhibition, % at 10 µM; 220,000 compounds, 3.8% hits; AID 2732;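 active = compounds that reduced the stress-induced luciferase reporter signal by more than about 70% of percent inhibition, limit read from the data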;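 also: 0% = tunicamycin plus vehicle and 100% = wells without tunicamycin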
EBV gp42 block: EBV gp42 inhibition; 220,000 compounds, 0.42% hits; inhibition, % (tested at 21.74 µM); AID 1085; Q1HVG2; Fluorescence polarization binding assay, mP read-out; in the data active = inhibition above about 50%
Target sequence (Q1HVG2 whole entry, looked up): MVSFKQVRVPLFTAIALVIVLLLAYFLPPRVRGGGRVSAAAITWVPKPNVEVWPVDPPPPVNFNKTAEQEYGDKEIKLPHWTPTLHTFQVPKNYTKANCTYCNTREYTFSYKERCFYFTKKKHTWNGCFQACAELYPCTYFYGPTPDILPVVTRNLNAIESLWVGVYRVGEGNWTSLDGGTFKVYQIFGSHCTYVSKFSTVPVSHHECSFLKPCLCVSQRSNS
MPTP counter: mitochondrial membrane potential, counter-screen; shares compounds with MPTP block; 5,000 compounds, 78% hits; AID 624504; inhibition, % at 10 µM; isolated mitochondria, Rhodamine 123 fluorescence; in the data active = inhibition above about 22%;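 also: 0% = DMSO vehicle and 100% = positive control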
MPTP swell DR: dose response confirmation of mitochondrial permeability transition pore inhibitors; shares compounds with MPTP block; isolated mitochondria swelling, absorbance; IC50, µM; 780 compounds, 58% hits; in the data active = IC50 below about 20 µM
MPTP cs DR: counter-screen for mitochondrial permeability transition pore inhibitors, dose response. shares compounds with MPTP block. isolated mitochondria counterscreen, fluorescence read-out. IC50, µM. 780 compounds, 49% hits. AID 651564; in the data active = IC50 below about 80 µM
* hit, by the source's call; i = inactive; . = not tested or not shown; ! = a repeat was not active. An excerpt weighted towards active compounds, which were near 6.4% of everything screened.

SMILES | Tb MetRS inh | NR3A LBD binder | MPTP block | WT yeast gro inh | CHOP inhibitor | EBV gp42 block | MPTP counter | others
CC(=O)Nc1ccc(NC(=O)CSc2nnc(NC(=O)C3CC3)s2)cc1 | 0 | 3 | -1 | . | . | . | .
COc1ccccc1-n1c(C)nnc1SCC(=O)Nc1cccc(C(C)=O)c1 | -1 | 0 | 1 | -2 | 15 | -17 | .
CN(CCC1CCOCC1)C(=O)CC1C(=O)NCCN1C/C=C/c1ccccc1 (stereo not drawn) | 0 | -1 | -1 | -8 | -4 | -2 | .
c1cc2c3c(cccc3c1)NC1(CCCCC1)N2 | 0 | 6 | 2 | 6 | 13 | 8 | .
COc1ccccc1/C=C/C=N/n1c(-c2ccc(F)cc2)n[nH]c1=S | 0 | -9 | 2 | . | -27 | -5 | .
CC(=O)c1ccc2c3c(ccc([N+](=O)[O-])c13)CC2 | 0 | . | 0 | . | . | . | .
Cc1cc(NC(=O)c2cc(-c3ccccn3)nc3ccc(Br)cc23)no1 | -1 | -1 | 1 | . | . | . | .
Cn1nnnc1SCC(=O)Nc1ccccc1Br | 0 | 0 | 3 | . | . | . | .
Cc1ccc(OCC(O)CNCc2ccc(F)cc2)cc1 (stereo not drawn) | 0 | -2 | 85* | . | . | . | -9 | MPTP swell DR=9.2*;MPTP cs DR=>80
CC1(c2ccc3ccccc3c2)NC(=O)N(CC(=O)N2CCN(Cc3ccc(C#N)cc3)CC2)C1=O (stereo not drawn) | -1 | 0 | 57* | . | . | . | 65*
Cc1ccc2cc(CN(CCN(C)C)C(=O)Nc3ccc(Cl)cc3)c(=O)[nH]c2c1 | 3 | 11* | 92* | 4 | 2 | -7 | 100*
O=C(Nc1cccc(S(=O)(=O)N2CCCCCC2)c1)c1cc(=O)c2ccccc2o1 | 0 | -3 | 52* | 12 | 62 | -3 | 64*
Cc1ccc(C2(c3noc(CN4CCC(c5ccncc5)CC4)n3)CCCC2)cc1 | 2 | -1 | 69* | 49 | 43 | 2 | 46*
CC[C@@]1(c2ccccc2)C(=O)N(C(=O)OC)N1C(=O)OC | 0 | 2 | -1 | . | . | . | .
Oc1ccc(Br)cc1/C=N/n1cnc2ccccc21 | -1 | -1 | 74* | 31 | 74* | -16 | 67*
Fc1ccc(NC(=S)Nc2ccc(Cl)cc2)cc1 | -1 | 4 | 80* | 16 | 12 | 0 | 107*
CCCCCCc1cc2cc(S(=O)(=O)c3ccc(Cl)cc3)c(=O)oc2cc1O | 1 | 106* | 101* | 88* | 69 | -10 | 94*
O=C(Nc1ccc(Cl)cc1)c1ccc(-n2cccn2)c([N+](=O)[O-])c1 | 2 | 23* | 73* | 2 | 56 | -13 | 66*
COC(C(=O)C(O)C(C)O)C1Cc2cc3cc(OC4CC(OC5CC(O)C(O)C(C)O5)C(O)C(C)O4)c(C)c(O)c3c(O)c2C(=O)C1OC1CC(OC2CC(OC3CC(O)C(OC)C(C)O3)C(O)C(C)O2)C(O)C(C)O1 (stereo not drawn) | 0 | -3 | 0 | . | . | . | .
C/C(=N\N=C(N)N)c1cccc(Cl)c1 | 0 | -3 | 55* | 11 | 5 | 3 | 6 | MPTP swell DR=16*;MPTP cs DR=68*
O=C(COC(=O)C1(c2ccc(F)cc2)CCCC1)NCc1ccco1 | 0 | 2 | 90* | -8 | 22 | -4 | 3 | MPTP swell DR=i;MPTP cs DR=61*
CCCCNc1c(-c2ccc(OC)c(SC(C)CC)c2)nc2ccc(C)cn12 (stereo not drawn) | 0 | -39 | 59*! | . | . | . | 99*
O=S(=O)(N/N=C1/CC(c2ccccc2)Oc2ccccc21)c1ccc(Br)cc1 (stereo not drawn) | -1 | 21* | 76* | 58 | 94* | -4 | 85*
C/C(=N\NC1=N[C@H]2CS(=O)(=O)C[C@H]2S1)c1ccccc1 | 0 | 4 | 2 | . | 5 | -7 | .
CCn1nc(C)c(CN2CCC(Oc3ccc(C(=O)N4CCCC4)cc3)CC2)c1C | 0 | -1 | -2 | . | . | . | .
SMILES | Tb MetRS inh | NR3A LBD binder | MPTP block | WT yeast gro inh | CHOP inhibitor | EBV gp42 block | MPTP counter | others
CCOC(=O)c1c(NC(=O)CSc2nnc(-c3ccccc3)o2)sc(C(C)=O)c1C | -1 | 1 | 12 | -31 | 23 | -85 | .
O=C(Nc1ccc(S(=O)(=O)N2CCN(Cc3ccccc3)CC2)cc1)c1cnccn1 | -1 | 0 | 73* | 60* | 45 | -21 | 42*
Cn1c(/C(C#N)=C(\O)c2ccccc2Cl)nc2ccccc21 | 0 | -6 | 2 | . | . | . | .
[N-]=C=C1C(=O)NC(=O)C([n+]2ccc(-c3ccncc3)cc2)C1c1ccccc1C(F)(F)F (stereo not drawn) | -1 | 2 | 6 | . | 13 | -21 | .
O=C(Nc1cccc(Br)c1)c1ccc(CSc2ccccc2)cc1 | -2 | 30* | 67* | 10 | -26 | -20 | 77*
C[C@@H]1CN([C@@H](C)CO)S(=O)(=O)c2ccc(C#CC3CCCCC3)cc2O[C@@H]1CN(C)Cc1cccnc1 | 0 | . | 1 | . | . | . | .
O=C(CN1CCN(c2nc(-c3ccccc3)cs2)CC1)Nc1ccc2c(c1)OCO2 | -1 | -3 | -1 | 16 | -5 | -14 | .
O=C(Nc1cc(Cl)cc(Cl)c1)c1coc(=O)c(Br)c1 | 0 | 4 | 81* | . | -6 | -11 | 87*
O=C(/C(=C/O)N=Nc1ccc(Cl)cc1)c1ccncc1 | -1 | -12 | -5 | 20 | 48 | -1 | .
CCC(C)c1ccc2oc(-c3ccc(NC(=O)Cn4cnc5c(=O)n(C)c(=O)n(C)c54)cc3)nc2c1 (stereo not drawn) | -1 | 23* | 84* | -3 | 79* | -9 | -8 | MPTP swell DR=i;MPTP cs DR=41*
COn1c(-c2ccc(C)cc2)nc2ncccc21 | -1 | -2 | 1 | . | . | . | .
CC1CN(C(=O)N2c3ccccc3Sc3ccccc32)CC(C)O1 (stereo not drawn) | -1 | 0 | -1 | 51 | 40 | 4 | .
CCc1c(-c2ccccc2)nc2sc3c(c2c1N)CCCC3 | 0 | -7 | 84* | . | 35 | 43 | 70*
Cc1cc(C)c2c(=O)n(CC(=O)NC3CCCC3)sc2n1 | -1 | 5 | 0 | . | 6 | -15 | .
CCN(CC)CCNC(=S)N1CCn2c(nc3ccccc32)C1 | 0 | -2 | 29 | -3 | -38 | -1 | .
O=c1cc(-c2ccco2)nc(SCc2cccc(Cl)c2)[nH]1 | 0 | 2 | 1 | . | . | . | .
Cc1ccc(S(=O)(=O)N(C)C)cc1NC(=S)NC12CC3CC(CC(C3)C1)C2 | 2 | -8 | 65* | 22 | 36 | 31 | 84*
COc1ccc(-c2csc(N(CCc3ccccc3)C(=O)COc3ccccc3)n2)cc1 | -1 | 0 | 0 | 3 | 32 | -9 | .
